Activity data for 18 molecules are collected here from ChEMBL document CHEMBL3272092, “Synthesis and antihypertensive activity of 5-thio-2-pyridinecarboxylic acid derivatives” (J Med Chem, 1978).

Series [1] concerns Rattus norvegicus. The series is described as follows: Antihypertensive activity in spontaneous hypertensive rat model assessed as decrease in blood pressure at 100 mg/kg, po administered for 2 to 4 days measured on day 2 to day 4. Type of series: functional. The gist of the method:
(§1)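 SHR, 4–6 per drug, were dosed daily by gavage for 2 or 4 consecutive days in 3% cornstarch, 5% PEG-400 and 1 drop Tween 80 per mL. After 1 h acclimation, systolic pressure was read by tail-cuff (inflated to 250 mmHg, then lowered; pulse reemergence), at least three readings, at 1, 2, 3 and 24 h post-dose. The peak fall is scored: +, <20 mm up to >80 mm.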

Series [2] concerns Rattus norvegicus. Description: Toxicity in spontaneous hypertensive rat model assessed as effect on heart rate at 100 mg/kg, po administered for 2 to 4 days. Type of series: organism-based. The arrangement: dose 100 mg/kg, route oral. The settings on record: in vivo. Summed up:
(§2)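 Heart rate in SHR was counted from tail-cuff pressure pulses after 1 h acclimation. Rats (4–6 per drug) were gavaged daily for 2 or 4 days at 100 mg/kg (sometimes 200 mg/kg) in 3% cornstarch, 5% PEG-400 and 1 drop Tween 80 per mL. Recordings were at 1, 2, 3 and 24 h after each dose.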

In series [3] the test system is Canis familiaris. Description: Antihypertensive activity in unanesthetized renal hypertensive Mongrel dog model assessed as change in mean blood pressure at 30 mg/kg, po qd measured on day 1. Type of series: functional, Canis lupus familiaris. Summed up:
(§3)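 Unanesthetized renal hypertensive dogs. Arterial pressure was recorded via a hypodermic needle and polyethylene tubing to a pressure transducer. Drug was given orally once daily as solid in a gelatin capsule. Pressure was determined 1.5, 3, 6 and 24 h after each dose, and the maximum change over each daily monitored session is reported.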

In series [4] the test system is Rattus norvegicus. Description: Antihypertensive activity in spontaneous hypertensive rat model assessed as decrease in blood pressure at 200 mg/kg, po administered for 2 to 4 days measured on day 2 to day 4. Type of series: functional. Summed up:
as §1

In series [5] the test system is Squirrel monkey. Description: Antihypertensive activity in normotensive squirrel monkey model assessed as decrease in systolic blood pressure at 100 mg/kg, po qd measured on day 1 by sphygmomanometry. Type of series: functional, Saimiri sciureus, Artery. Summed up:
(§4)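 Restrained squirrel monkeys of either sex with tails warmed by infrared lamp. Systolic pressure was measured indirectly with a tail-base occlusion cuff and pulse transducer. Doses were given daily by gavage as a suspension in 3% cornstarch, 5% PEG-400 and 1 drop Tween 80 per 10 mL. Readings were taken 1.5, 3, 5 and 24 h post-dose. Values are the peak change after each dose, analysed by paired t test.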

Series [6] has as its system Squirrel monkey. The series is described as follows: Antihypertensive activity in normotensive squirrel monkey model assessed as decrease in systolic blood pressure at 100 mg/kg, po qd measured on day 2 by sphygmomanometry. Type of series: functional, Saimiri sciureus, Artery. Summed up:
as §4

Series [7] concerns Canis familiaris. The series is described as follows: Toxicity in unanesthetized renal hypertensive Mongrel dog model assessed as change in heart rate at 30 mg/kg, po qd measured on day 2. Type of series: organism-based, Canis lupus familiaris. Set-up: dose 30 mg/kg, route oral. Particulars: in vivo. The gist of the method: (§5)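 Heart rate in unanesthetized renal hypertensive dogs was counted manually from the transducer-recorded arterial pressure trace. Oral dosing was once daily as solid in a gelatin capsule. Readings were at 1.5, 3, 6 and 24 h post-dose, and the maximum change per daily session is reported.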

In series [8] the test system is Canis familiaris. The series is described as follows: Toxicity in unanesthetized renal hypertensive Mongrel dog model assessed as change in heart rate at 30 mg/kg, po qd measured on day 1. The settings on record: in vivo. Set-up: dose 30 mg/kg, route oral. Type of series: organism-based, Canis lupus familiaris. The gist of the method:
as §5

The test system of series [9] is Canis familiaris. The series is described as follows: Toxicity in unanesthetized renal hypertensive Mongrel dog model assessed as emesis at 30 mg/kg, po qd measured on day 1 to 4. Type of series: organism-based, Canis lupus familiaris. The arrangement: dose 30 mg/kg, route oral. The settings on record: in vivo.
Series [10] has as its system Squirrel monkey. Description: Toxicity in normotensive squirrel monkey model assessed as change in heart rate at 100 mg/kg, po qd measured on day 1. Type of series: organism-based, Saimiri sciureus. Set-up: dose 100 mg/kg, route oral. The settings on record: in vivo. Summed up: (§6)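 Heart rate in restrained, tail-warmed squirrel monkeys was counted manually from the tail-cuff pressure record. Daily gavage used a suspension in 3% cornstarch, 5% PEG-400 and 1 drop Tween 80 per 10 mL. Monitoring was at 1.5, 3, 5 and 24 h after each dose, and the peak change per administration is reported. Paired t test.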

Series [11] concerns Squirrel monkey. Description: Toxicity in normotensive squirrel monkey model at 100 mg/kg, po qd measured on day 3. Type of series: organism-based, Saimiri sciureus. Set-up: dose 100 mg/kg, route oral. The settings on record: in vivo.
The test system of series [12] is Squirrel monkey. Description: Antihypertensive activity in normotensive squirrel monkey model assessed as decrease in systolic blood pressure at 100 mg/kg, po qd measured on day 3 by sphygmomanometry. Type of series: functional, Saimiri sciureus, Artery. The gist of the method:
as §4

Series [13] has as its system Squirrel monkey. The series is described as follows: Toxicity in normotensive squirrel monkey model assessed as change in heart rate at 100 mg/kg, po qd measured on day 2. Type of series: organism-based, Saimiri sciureus. The arrangement: dose 100 mg/kg, route oral. Particulars: in vivo. The gist of the method:
as §6

In series [14] the test system is Squirrel monkey. Description: Toxicity in normotensive squirrel monkey model assessed as change in heart rate at 100 mg/kg, po qd measured on day 3. Type of series: organism-based, Saimiri sciureus. Set-up: dose 100 mg/kg, route oral. The settings on record: in vivo. Summed up:
as §6

Series [15] deals with Canis familiaris. Description: Antihypertensive activity in unanesthetized renal hypertensive Mongrel dog model assessed as change in mean blood pressure at 30 mg/kg, po qd measured on day 2. Type of series: functional, Canis lupus familiaris. Summed up: as §3
The subject of series [16] is Canis familiaris. The series is described as follows: Toxicity in unanesthetized renal hypertensive Mongrel dog model assessed as change in heart rate at 30 mg/kg, po qd measured on day 3. Type of series: organism-based, Canis lupus familiaris. Set-up: dose 30 mg/kg, route oral. The settings on record: in vivo. The gist of the method:
as §5

For series [17], the system named is Rattus norvegicus. The series is described as follows: Toxicity in spontaneous hypertensive rat model assessed as bradycardia at 200 mg/kg, po administered for 2 to 4 days. Type of series: organism-based. Set-up: dose 200 mg/kg, route oral. Particulars: in vivo. The gist of the method: as §2
Series [18] deals with Canis familiaris. The series is described as follows: Antihypertensive activity in unanesthetized renal hypertensive Mongrel dog model assessed as change in mean blood pressure at 30 mg/kg, po qd measured on day 3. Type of series: functional, Canis lupus familiaris. The gist of the method: as §3
Series [19] deals with Rattus norvegicus. The series is described as follows: Toxicity in spontaneous hypertensive rat model at 100 mg/kg, po administered for 2 to 4 days. Type of series: organism-based. Set-up: dose 100 mg/kg, route oral. Particulars: in vivo.
For series [20], the system named is Rattus norvegicus. Description: Antihypertensive activity in spontaneous hypertensive rat model assessed as decrease in blood pressure at 30 mg/kg, po administered for 2 to 4 days measured on day 2 to day 4. Type of series: functional.

Active and inactive are the calls of the source. The rule behind the calls is not given here. Bounds are passed on as bounds.

Turning to `COc1ccc(CSc2ccc(C(=O)[O-])nc2)cc1.[Na+]`, the Activity in series [1] is below 20 mmHg.

Take `O=C(O)c1ccc(SCc2ccc(Cl)cc2)cn1`: the Activity in series [1] is listed as above 40 mmHg.

With `O=C([O-])c1ccc(S(=O)(=O)Cc2cccc(C(F)(F)F)c2)cn1.[Na+]`, the Activity in series [1] is below 20 mmHg.

Turning to `Cc1cccc(CSc2ccc(C(=O)O)nc2)c1`, in [1], the Activity is recorded as below 20 mmHg.

As for `CC(c1cccc(C(F)(F)F)c1)[S+]([O-])c1ccc(C(=O)O)nc1` (stereo unspecified), the Activity in [1] is recorded as above 20 mmHg.

`O=C([O-])c1ccc(SCc2ccc(Cl)c(Cl)c2)cn1.[Na+]`: the Activity in series [1] is below 20 mmHg.

`COc1cccc(C[S+]([O-])c2ccc(C(=O)O)nc2)c1` (stereo unspecified): the Activity in series [1] is below 20 mmHg.

Take `O=C([O-])c1ccc(SCc2c(Cl)cccc2Cl)cn1.[Na+]`: the Activity in series [1] is below 20 mmHg.

Turning to `CCCCSc1ccc(C(=O)O)nc1`, the Activity in series [1] is above 20 mmHg; in series [2] it was “Non-toxic”.

For `O=C(O)c1ccc(SCc2cccc(C(F)(F)F)c2)cn1`, the Activity in [3] was 12 mmHg; in [1], above 40 mmHg; in [4], above 80 mmHg; in series [5], -27 mmHg; in [6], -25 mmHg; in series [7], 9 bpm. Also, the Activity was 5 bpm in [8]; “Non-toxic” in series [9]; -40 bpm in [10]; “Toxic” in series [11]; -25 mmHg in [12]; -26 bpm in series [13]. Besides, the Activity in [14] is given as -20 bpm; in [15], 22 mmHg; in [16] it was -12 bpm; in [17], “Toxic”; in series [18] it was 24 mmHg.

In the case of `N#Cc1cccc(CSc2ccc(C(=O)[O-])nc2)c1.[Na+]`, in series [1], the Activity was above 20 mmHg.

`CCCCS(=O)(=O)c1ccc(C(=O)O)nc1`: the outcome in series [1] was inactive.

`COc1ccc(C[S+]([O-])c2ccc(C(=O)O)nc2)cc1` (stereo unspecified): the Activity in [1] is on record as above 20 mmHg.

For `O=C(O)c1ccc(SCc2ccccc2)cn1`, in series [1], the Activity is above 40 mmHg.

As for `CC(Sc1ccc(C(=O)O)nc1)c1cccc(Cl)c1` (stereo unspecified), the Activity in series [1] was below 20 mmHg.

For the molecule `O=C([O-])c1ccc(Sc2ccc(Cl)cc2)cn1.[Na+]`, the results for the Activity entry in [19] and in series [20] were “Toxic” and below 20 mmHg, respectively.

Take `Cc1ccc(CSc2ccc(C(=O)[O-])nc2)cc1.[Na+]`: the Activity in series [1] is on record as below 20 mmHg.

As for `O=C(O)c1ccc(SCCCCl)cn1`, the Activity in series [1] is given as above 20 mmHg.
